# According to ChEMBL document CHEMBL1133667, “A structure-affinity relationship study on derivatives of N-[2-[4-(4-Chlorophenyl)piperazin-1-yl]ethyl]-3-methoxybenzamide, a high-affinity and selective D(4) receptor ligand” (J Med Chem, 2000):
# Legend:
# [1] = biological target: T1, 5-hydroxytryptamine receptor 1A (Rattus norvegicus, UniProt P19327); test: In vitro binding affinity at 5-hydroxytryptamine receptor 1A receptor in rat hippocampal membranes by [3H]8-OH-DPAT displacement.; type: cell membranes, Hippocampus
# T1 sequence (P19327 whole entry): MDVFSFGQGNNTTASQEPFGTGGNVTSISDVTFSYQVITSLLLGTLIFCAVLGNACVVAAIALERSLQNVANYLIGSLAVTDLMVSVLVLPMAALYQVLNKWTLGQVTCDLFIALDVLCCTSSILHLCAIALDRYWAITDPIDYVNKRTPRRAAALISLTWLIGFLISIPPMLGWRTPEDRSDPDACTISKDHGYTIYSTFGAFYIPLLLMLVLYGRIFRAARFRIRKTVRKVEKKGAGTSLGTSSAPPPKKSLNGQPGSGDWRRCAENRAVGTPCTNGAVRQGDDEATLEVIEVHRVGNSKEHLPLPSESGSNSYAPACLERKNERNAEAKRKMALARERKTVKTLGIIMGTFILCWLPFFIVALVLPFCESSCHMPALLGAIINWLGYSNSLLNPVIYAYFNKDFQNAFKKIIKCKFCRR
# [2] = biological target: T2, Adrenergic receptor alpha-1 (Rattus norvegicus, UniProt P15823+P23944+P43140); test: In vitro binding affinity towards alpha-1 adrenergic receptor by using [3H]prazosin in rat brain cortex membranes.; type: cell membranes
# T2 sequence (P15823 whole entry): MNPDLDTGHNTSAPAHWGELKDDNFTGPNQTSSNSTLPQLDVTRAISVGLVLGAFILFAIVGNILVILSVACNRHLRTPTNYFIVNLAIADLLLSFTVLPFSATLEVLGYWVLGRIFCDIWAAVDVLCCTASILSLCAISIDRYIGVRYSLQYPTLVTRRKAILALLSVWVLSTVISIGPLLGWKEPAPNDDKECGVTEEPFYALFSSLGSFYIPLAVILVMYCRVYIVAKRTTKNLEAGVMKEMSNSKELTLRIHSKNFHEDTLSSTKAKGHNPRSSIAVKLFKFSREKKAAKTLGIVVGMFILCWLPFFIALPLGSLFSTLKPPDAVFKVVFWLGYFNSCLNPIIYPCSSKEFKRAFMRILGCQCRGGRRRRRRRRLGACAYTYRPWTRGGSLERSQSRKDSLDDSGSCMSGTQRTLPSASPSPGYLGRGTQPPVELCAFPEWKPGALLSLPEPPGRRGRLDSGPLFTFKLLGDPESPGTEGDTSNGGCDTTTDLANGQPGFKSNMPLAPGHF
# T2 sequence (P23944 whole entry): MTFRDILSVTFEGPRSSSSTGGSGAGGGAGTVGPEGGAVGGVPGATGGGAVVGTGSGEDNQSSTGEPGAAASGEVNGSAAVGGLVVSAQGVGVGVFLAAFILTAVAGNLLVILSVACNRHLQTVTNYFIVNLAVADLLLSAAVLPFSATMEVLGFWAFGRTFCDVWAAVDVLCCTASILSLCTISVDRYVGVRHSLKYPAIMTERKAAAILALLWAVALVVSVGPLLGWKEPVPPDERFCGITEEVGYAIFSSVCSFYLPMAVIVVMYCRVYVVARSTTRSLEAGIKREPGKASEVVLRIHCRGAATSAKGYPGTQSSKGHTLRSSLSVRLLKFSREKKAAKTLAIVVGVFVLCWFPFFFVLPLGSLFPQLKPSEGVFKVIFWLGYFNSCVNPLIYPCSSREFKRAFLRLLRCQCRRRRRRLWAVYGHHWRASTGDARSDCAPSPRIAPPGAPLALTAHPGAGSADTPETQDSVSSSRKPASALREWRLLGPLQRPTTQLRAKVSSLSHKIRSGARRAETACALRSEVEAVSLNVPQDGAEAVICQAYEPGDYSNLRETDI
# T2 sequence (P43140 whole entry): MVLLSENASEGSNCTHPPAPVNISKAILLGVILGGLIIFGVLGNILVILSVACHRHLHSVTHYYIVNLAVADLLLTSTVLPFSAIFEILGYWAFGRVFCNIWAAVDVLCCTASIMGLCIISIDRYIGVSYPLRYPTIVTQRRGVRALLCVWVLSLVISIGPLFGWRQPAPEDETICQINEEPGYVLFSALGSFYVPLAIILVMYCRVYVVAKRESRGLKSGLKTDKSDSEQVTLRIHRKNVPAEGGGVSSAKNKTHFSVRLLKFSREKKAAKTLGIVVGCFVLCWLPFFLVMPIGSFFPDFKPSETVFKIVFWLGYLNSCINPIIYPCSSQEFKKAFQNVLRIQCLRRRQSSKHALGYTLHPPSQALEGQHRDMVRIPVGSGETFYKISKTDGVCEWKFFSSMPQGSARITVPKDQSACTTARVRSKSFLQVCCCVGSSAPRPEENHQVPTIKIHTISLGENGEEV
# [3] = biological target: T3, Adrenergic receptor alpha-1 (Rattus norvegicus) (UniProt P15823+P23944+P43140); test: (§1) Tested in vitro for % inhibition against alpha-1 adrenergic receptor; type: protein assay; parameters: concentration or dose not given beside the values; details: concentration not given here
# Procedure, shortened: (§2)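 Drug at 10^-5–10^-11 M, 50 min at 25 °C. Filtered on GF/B filters presoaked in 0.5% polyethylenimine. Nonspecific binding with 1 µM prazosin. Percentage inhibition of specific binding reported at the stated concentration.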
# D(2) dopamine receptor [4] = biological target: T4, D(2) dopamine receptor (Homo sapiens, UniProt P14416); test: In vitro binding affinity at human Dopamine receptor D2 (long) by [3H]spiroperidol displacement.
# D(4) dopamine receptor = biological target: T5, D(4) dopamine receptor (Homo sapiens, UniProt P21917); test: In vitro binding affinity at human Dopamine receptor D4.4 by [3H]YM-09151-2 displacement.
# T5 sequence (P21917 whole entry): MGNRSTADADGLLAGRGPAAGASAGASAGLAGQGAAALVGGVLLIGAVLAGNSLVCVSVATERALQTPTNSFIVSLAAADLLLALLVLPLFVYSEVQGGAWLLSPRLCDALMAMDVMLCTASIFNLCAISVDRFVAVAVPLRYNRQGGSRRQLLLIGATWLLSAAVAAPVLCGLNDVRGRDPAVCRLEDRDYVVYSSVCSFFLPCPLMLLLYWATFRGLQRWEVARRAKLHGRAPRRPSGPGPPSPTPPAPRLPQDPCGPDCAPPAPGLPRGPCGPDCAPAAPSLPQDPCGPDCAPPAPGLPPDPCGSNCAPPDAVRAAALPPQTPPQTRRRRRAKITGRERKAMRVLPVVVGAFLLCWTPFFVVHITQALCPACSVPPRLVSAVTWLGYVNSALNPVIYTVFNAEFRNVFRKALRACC
# D(2) dopamine receptor [5] = biological target: T4, D(2) dopamine receptor; test: In vitro binding affinity towards human Dopamine receptor D2L, using [3H]spiroperidol radioligand in Sf9 baculovirus expression.
# [6] = biological target: T6, 5-hydroxytryptamine receptor 1A (Rattus norvegicus) (UniProt P19327); test: Tested in vitro for % inhibition against (serotonin)5-HT 1A receptor.; details: concentration not given here
# T6 sequence (whole entry): T1 sequence (P19327 whole entry)
# [7] = biological target: T3, Adrenergic receptor alpha-1 (Rattus norvegicus); test: as §1; type: protein assay; details: concentration not given here; procedure, shortened: as §2
# [8] = biological target: T3, Adrenergic receptor alpha-1 (Rattus norvegicus); test: Tested in vitro for %inhibition against alpha-1 adrenergic receptor; type: protein assay; details: concentration not given here; procedure, shortened: as §2
# T4 sequence (P14416 whole entry): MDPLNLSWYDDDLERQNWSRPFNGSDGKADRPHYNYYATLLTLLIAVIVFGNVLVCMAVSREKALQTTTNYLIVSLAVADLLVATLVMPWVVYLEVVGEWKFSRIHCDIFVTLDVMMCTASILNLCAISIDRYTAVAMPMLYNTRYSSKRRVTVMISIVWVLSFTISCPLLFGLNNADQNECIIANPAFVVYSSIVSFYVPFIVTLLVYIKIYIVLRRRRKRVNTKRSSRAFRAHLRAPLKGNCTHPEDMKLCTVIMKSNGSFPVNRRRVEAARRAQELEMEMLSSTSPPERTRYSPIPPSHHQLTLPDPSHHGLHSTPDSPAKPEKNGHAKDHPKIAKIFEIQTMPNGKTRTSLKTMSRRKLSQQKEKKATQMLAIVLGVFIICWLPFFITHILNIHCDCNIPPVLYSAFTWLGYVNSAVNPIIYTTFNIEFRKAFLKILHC
Ki [1],Ki [2],inhibition [3],Ki (D(2) dopamine receptor [4]),Ki (D(4) dopamine receptor),Ki (D(2) dopamine receptor [5]),SMILES,inhibition [6],inhibition [7],inhibition [8]
45 nM,678 nM,–,> 850 nM,280 nM,–,COc1cccc(C(=O)CCCCCN2CCN(c3ccc(Cl)cc3)CC2)c1,–,–,–
451 nM,631 nM,–,–,42 nM,3170 nM,COc1cccc2c1CCN(CCN1CCN(c3ccc(Cl)cc3)CC1)C2=O,–,–,–
183 nM,908 nM,–,2550 nM,4 nM,–,COc1cccc(C(=O)CCCN2CCN(c3ccc(Cl)cc3)CC2)c1,–,–,–
105 nM,> 850 nM,34%,3400 nM,416 nM,–,COc1cccc2c1CCCC2CCCN1CCN(c2ccc(Cl)cc2)CC1 (stereo unspecified),–,–,–
859 nM,303 nM,–,282 nM,42 nM,–,COc1cccc(NC(=O)CCN2CCN(c3ccc(Cl)cc3)CC2)c1,–,–,–
37 nM,146 nM,–,> 850 nM,21 nM,–,COc1cccc(C(=O)CCCCN2CCN(c3ccc(Cl)cc3)CC2)c1,–,–,–
821 nM,> 850 nM,27%,3180 nM,32 nM,–,COc1cccc2c1CCCC2NCCN1CCN(c2ccc(Cl)cc2)CC1.Cl.Cl (stereo unspecified),–,–,–
708 nM,> 850 nM,19%,980 nM,391 nM,–,COc1ccc2c(c1)C(CCCN1CCN(c3ccc(Cl)cc3)CC1)CCC2 (stereo unspecified),–,–,–
11 nM,> 850 nM,33%,3960 nM,141 nM,–,COc1ccc2c(c1)C(=O)N(CCN1CCN(c3ccc(Cl)cc3)CC1)CC2,–,–,–

SMILES,Ki [1],Ki [2],inhibition [3],Ki (D(2) dopamine receptor [4]),Ki (D(4) dopamine receptor),Ki (D(2) dopamine receptor [5]),inhibition [6],inhibition [7],inhibition [8]
COc1ccc2c(c1)C(NCCN1CCN(c3ccc(Cl)cc3)CC1)CCC2 (stereo unspecified),> 850 nM,> 850 nM,37%,262 nM,46 nM,–,–,–,–
COc1cccc(CNCCN2CCN(c3ccc(Cl)cc3)CC2)c1,> 850 nM,> 850 nM,12%,5000 nM,23 nM,–,–,–,–
COc1cccc(C(=O)N(C)CCN2CCN(c3ccc(Cl)cc3)CC2)c1,> 850 nM,> 850 nM,–,> 850 nM,180 nM,–,18%,22%,–
COc1cccc(CCCCN2CCN(c3ccc(Cl)cc3)CC2)c1,514 nM,> 850 nM,–,2740 nM,204 nM,–,–,–,25%
